Only some compounds are listed: those with a hit (about 0.77% of all), similar ones and a draw of the others.
bIAP act: increases bovine intestinal alkaline phosphatase activity; purified bovine IAP, CDP-star luminescence, 30 min; stronger effect = higher value; fold of DMSO-control signal, blank-subtracted; AID 1016; 200,000 tested, 0.17% active; activation factor at 20 µM;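 active = activation factor of 2 or more at 20 µM, a signal rise over negative controls twice the positive control's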
mIAP block: mouse IAP inhibition | purified mouse IAP, CDP-Star luminescence, 30 min | inhibition, % at 10 µM | 330,000 tested, 0.2% active;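 active = inhibition of at least 40% at 10 µM in the primary screen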
hIAP act: increases human intestinal alkaline phosphatase activity; purified human IAP, CDP-Star luminescence, 30 min; stronger effect = higher value; 1 = vehicle-only enzyme, 0 = enzyme-free background; 330,000 tested, 0.16% active; activation factor at 10 µM;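 active = activation factor of the enzyme at least 2-fold when tested at 20 µM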
Target sequence (P09923 whole entry, looked up): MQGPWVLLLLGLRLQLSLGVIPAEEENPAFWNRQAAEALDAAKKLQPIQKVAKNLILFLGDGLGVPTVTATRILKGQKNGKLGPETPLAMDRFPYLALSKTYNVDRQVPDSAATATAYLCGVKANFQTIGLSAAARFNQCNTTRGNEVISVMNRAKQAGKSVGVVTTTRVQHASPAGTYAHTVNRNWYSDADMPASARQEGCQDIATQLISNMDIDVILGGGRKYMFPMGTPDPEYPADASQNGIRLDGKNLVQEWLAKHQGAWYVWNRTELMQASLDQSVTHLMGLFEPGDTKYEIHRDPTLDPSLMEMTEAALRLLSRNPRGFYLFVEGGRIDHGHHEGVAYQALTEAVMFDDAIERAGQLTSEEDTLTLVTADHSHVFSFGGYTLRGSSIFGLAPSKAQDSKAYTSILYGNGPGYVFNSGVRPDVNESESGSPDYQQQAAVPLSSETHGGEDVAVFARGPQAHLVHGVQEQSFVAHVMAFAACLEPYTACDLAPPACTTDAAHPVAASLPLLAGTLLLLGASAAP
bIAP inh: intestinal alkaline phosphatase (bovine) inhibition. purified bovine IAP, CDP-star luminescence, 30 min. inhibition, % at 20 µM. 190,000 tested, under 10 active. AID 1019;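 active = over 50% inhibition of intestinal alkaline phosphatase at 20 µM in the single-dose screen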
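System: Purified bovine intestinal alkaline phosphatase (IAP) enzyme | Input: IAP diluted 1/65,000,000 in the well | Also added: CDP-star chemiluminescent phosphatase substrate, 30 µM final | Dosing: 20 µM single dose | Times: Enzyme reaction for 30 min at room temperature | Detection: Luminescence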
mIAP activ: increases mouse intestinal alkaline phosphatase activity | muIAP, CDP-Star luminescence, 30 min; stronger effect = higher value; 1 = vehicle-only enzyme signal, 0 = enzyme-free wells | activation factor at 10 µM | 330,000 tested, 0.24% active | AID 2805;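 active = activation factor of at least 2 at 20 µM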
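System: mouse IAP enzyme. Reagent: CDP-Star chemiluminescent phosphatase substrate. Benchmarks: DMSO wells, no-enzyme wells. Times: 30 min enzyme-substrate-compound incubation at room temperature. Detection: luminescence from enzymatic CDP-Star hydrolysis. Doses: test compounds delivered from DMSO solution.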
hIAP block: blocks human intestinal alkaline phosphatase. inhibition, % at 10 µM. purified IAP, CDP-Star luminescence, 30 min. 330,000 tested, 0.12% active. P09923. AID 2544;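 active = inhibition reaching a set limit with compound at 10 µM in the primary screen, cut at about 35% in these data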
Large screens that a line does not name were inactive.

Cn1cc(C(=O)Nc2ccc(Cl)cc2)c(C(F)(F)F)n1	none
O=C(O)c1ccc(SCc2ccccc2)nc1	none (no result: bIAP act, bIAP inh)
C=CCn1c2ccccc2c2nnc(SCCCn3c(=O)[nH]c4ccccc43)nc21	bIAP act 2 (no result: mIAP block, hIAP act, mIAP activ, hIAP block)
O=C(NCc1ccncc1)C1CCCN(S(=O)(=O)c2cc(Cl)ccc2Cl)C1 (stereo unspecified)	none (no result: bIAP act, bIAP inh)
COc1cc(/C=N/n2c(-c3n[nH]c4c3CCC4)n[nH]c2=S)cc(OC)c1O	none (no result: bIAP act, bIAP inh)
CCOC(=O)c1ccc(NC(=O)NCc2ccc(OC)cc2)cc1	mIAP activ 2.19
Cc1nc2nc(C)c(NS(=O)(=O)c3ccc(C4CCCCC4)cc3)c(=O)n2[nH]1	none (no result: bIAP act, bIAP inh)
O=C(NC1CCN(C(=O)Nc2cccc(Cl)c2)CC1)c1ccccc1	none (no result: bIAP act, bIAP inh)
O=C(CSC(=S)N1CCN(c2ccccc2)CC1)Nc1nc(-c2ccccc2)c(-c2ccccc2)o1	bIAP act 2.2
CCn1c(NCc2cc(Br)ccc2NS(=O)(=O)c2ccc(C)cc2)nc2ccccc21	mIAP activ 2.1
Cc1cccc(NC(=O)Nc2ccc3c(c2)CCC3)c1	mIAP activ 2.88 (no result: bIAP act, bIAP inh)
C[C@@H](C(=O)Nc1ccc2ccccc2c1)[C@@H]1C[C@@]1(C)[C@@H](NC(=O)OCc1ccccc1)c1ccccc1	mIAP activ 2.04 (no result: bIAP act, bIAP inh)
COc1ccc(OCC(O)Cn2c(=N)n(Cc3ccccc3)c3ccccc32)cc1 (stereo unspecified)	bIAP act 2.8
CC(=O)N(C)c1ccc(NC(=O)C(Sc2ccccc2)c2ccccc2)cc1 (stereo unspecified)	bIAP act 2.2
CNC(=S)N1N=C(c2cccs2)CC1c1ccc(F)cc1 (stereo unspecified)	none (no result: bIAP act, bIAP inh)
Cc1cc(C(=O)COC(=O)Cc2ccc(Br)cc2)c(C)n1C	none (no result: bIAP act, bIAP inh)
COc1ccc(C(C)NC(=O)Nc2ccc(C(C)=O)cc2)cc1OC (stereo unspecified)	none (no result: bIAP act, bIAP inh)
O=C(Cn1c(COc2ccccc2)nc2ccccc21)Nc1cccc(Cl)c1	none
Cc1cc(C)cc(NC(=S)NCCN(C2CCCCC2)C2CCCC2)c1	mIAP activ 2.06 (no result: bIAP inh)
Oc1ccc(Br)cc1/C=N/NC(=S)NCCc1ccccc1	none (no result: bIAP act, bIAP inh)
COc1ccc(N=C2NC(=O)/C(=C/c3ccco3)S2)cc1	none (no result: bIAP act, bIAP inh)
Cc1cccc(NC(=O)C2C(c3ccccc3)C2(Cl)Cl)c1 (stereo unspecified)	mIAP activ 2.5
COC(=O)N/N=C/c1c(C)nn(-c2cccc(Cl)c2)c1Cl	bIAP act 3
CCc1ccc(-c2nc(CN3CCC(C(=O)NCCN(CC)c4ccccc4)CC3)c(C)o2)cc1	bIAP act 4.4, mIAP activ 2.01
CC[C@H](C)Cc1cn([C@@H](CCCCNC(=O)OC(C)(C)C)C(=O)NCCCCCCCCCCC(=O)N2CCN(C(=O)OC(C)(C)C)CC2)nn1	mIAP activ 2.2 (no result: bIAP act, bIAP inh)
CCOc1ccc(CCNC(=O)Cn2nc(C)n3cccc3c2=O)cc1OCC	none (no result: bIAP act, bIAP inh)
Cc1ccc(NC(=O)NCCCc2ccccc2)cc1	mIAP activ 2.2
Cc1cc([N+](=O)[O-])ccc1NC(=O)c1csc(C)c1C	none (no result: bIAP act, bIAP inh)
COc1ccc(NC(=O)CSc2nnc(-c3ccco3)c(-c3ccco3)n2)cc1OC	none (no result: bIAP act, bIAP inh)
COC(=O)N/N=C/c1ccc([N+](=O)[O-])o1	none
Nc1c(N)c2ccccc2oc1=O	none
COc1ccc(-n2nc3c(c2NC(=O)c2ccc(S(=O)(=O)N4CCOCC4)cc2)CS(=O)C3)cc1 (stereo unspecified)	none
COc1ccccc1/C=C/C=N/n1c(-c2ccco2)n[nH]c1=S	none (no result: bIAP act, bIAP inh)
CSCCC(NC(=O)COc1ccccc1)C(=O)N(C)Cc1ccc(Cl)cc1Cl (stereo unspecified)	none (no result: bIAP act, bIAP inh)
O=C1NC(=S)S/C1=C/c1ccc(N2CCOCC2)o1	mIAP block 52.9
CC(C)Cn1c(N)c(C(=O)COC(=O)c2nccnc2N)c(=O)n(C)c1=O	mIAP block 48 (no result: bIAP act, bIAP inh)
Cc1ccc(NC2=NC3(CCCC3)N=C(N)N2)c(C)c1	none
CCCCNC(=S)Nc1ccc(C(F)(F)F)cc1	mIAP activ 2.21
COc1cc(NC(=O)CN(c2cc(C)cc(C)c2)S(=O)(=O)c2c(C)noc2C)cc(OC)c1	mIAP activ 2.98
CC(NC(=O)CN(C)Cc1nc2ccccc2c(=O)[nH]1)c1ccccc1 (stereo unspecified)	bIAP act 2.1
COc1cccc(NC(=O)C2CC2(c2cccc(OC)c2)c2cccc(OC)c2)c1 (stereo unspecified)	mIAP activ 2.23
COc1ccccc1CC(Cc1nc2ccccc2[nH]1)c1nc2ccccc2[nH]1 (stereo unspecified)	bIAP act 3.6
CCOC(=O)c1ccc(NC(=S)NCCC2=CCCCC2)cc1	mIAP activ 2.6
CCCOC(=O)c1ccc(NC(=O)Oc2ccccc2)cc1	bIAP act 2.6
CC(=O)c1cccc(NC(=O)C(C)OC(=O)CCN=C2NS(=O)(=O)c3ccccc32)c1 (stereo unspecified)	none (no result: bIAP act, bIAP inh)
